Measurements taken from publication PMC3371134 (Journal of Neurochemistry, 2012).
“Also recorded” adds a separate entry of the source.

Tests used:
[1] = test system: calneuron 1 (Caln1); assay: Yeast two-hybrid; type: binding, mouse; conditions: LexA and VP16 fusions, lacZ reporter, X-gal
How it was run: (§1)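 Mouse coding sequences (from brain cDNA) were cloned as galactose-inducible LexA and VP16 fusions and co-transformed into S260 yeast, selected on glucose Trp−/Ura− plates. Colonies on filters were switched to galactose for induction, then assayed for lacZ with X-gal. Autoactivation was checked against LexA/VP16 control vectors. Blue within 1 h was scored positive; blue at 2–4 h was scored weak.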

[2] = test system: calmodulin-Sepharose; assay: CaM-Sepharose pulldown of Myc-tagged proteins expressed in COS-7 cells; type: binding
How it was run: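 Myc-tagged mouse constructs (from brain cDNA) were expressed in COS-7 cells, grown in DMEM/10% FBS at 37°C and transfected at 80% confluency with 3 μg plasmid. After 48 h, cells were lysed 30 min at 4°C in TX-buffer (50 mM Tris-HCl pH 6.9, 0.5% Triton X-100, protease inhibitors). Cleared lysate was incubated overnight at 4°C with CaM-Sepharose, then washed 3× and detected by SDS-PAGE/anti-Myc (9E10) western blot with ECL.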

[3] = test system: calmodulin-like 4 (Calml4); assay: Yeast two-hybrid; type: binding, mouse; conditions: LexA and VP16 fusions, lacZ reporter, X-gal
How it was run: as §1

[4] = test system: calcineurin B (CnB); assay: Yeast two-hybrid; type: binding, mouse; conditions: LexA and VP16 fusions, lacZ reporter, X-gal
How it was run: as §1

[5] = test system: centrin 2 (Cetn2); assay: Yeast two-hybrid; type: binding, mouse; conditions: LexA and VP16 fusions, lacZ reporter, X-gal
How it was run: as §1

B1: Pcp4l1: small neuronal IQ motif protein, 68 amino acids, full length (protein)
chain: MSELNTKTPPAANQASDPEEKGKPGSIKKAEEEEEIDIDLTAPETEKAALAIQGKFRRFQKRKKDSSS
modifications: left off: Myc, end not stated, kept
[1]
  interaction with Caln1 in Y2H: no binding was detected
[2]; 5mM CaCl2, TX-buffer pH 6.9, overnight at 4°C, anti-Myc western blot
  CaM-Sepharose pulldown, calcium-replete: binds weakly or not at all to CaM; also recorded: interacts poorly with CaM in both low and high calcium conditions
[2]; 5mM CaCl2 or 5mM EGTA, summary in Discussion
  calcium dependence of CaM binding / overall CaM binding: little or no binding in either calcium poor or replete conditions
[2]; 5mM EGTA, TX-buffer pH 6.9, overnight at 4°C, anti-Myc western blot
  CaM-Sepharose pulldown, calcium-poor: binds weakly or not at all to CaM; also recorded: interacts poorly with CaM in both low and high calcium conditions
[3]
  interaction with Calml4 in Y2H: no binding was detected
[4]
  interaction with CnB in Y2H: no binding was detected
[5]
  interaction with Cetn2 in Y2H: no binding was detected
